Laboratory results from ChEMBL document CHEMBL1221337, “The unsaturated acyclic nucleoside analogues bearing a sterically constrained (Z)-4'-benzamido-2'-butenyl moiety: Synthesis, X-ray crystal structure study, cytostatic and antiviral activity evaluations” (Bioorg Med Chem, 2010).
Calls of active or inactive are those of the source. The rule behind the calls is not given here.

How the values were obtained:
[1] = tested on: Vesicular stomatitis virus; assay: Antiviral activity against Vesicular stomatitis virus infected in HEL cells assessed as inhibition of virus-induced cytopathicity; format: functional, organism-based
Coxsackievirus B4 [2] = assay: Antiviral activity against Coxsackievirus B4 infected in Vero cells assessed as inhibition of virus-induced cytopathicity; format: functional, organism-based
How it was run: (§1)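 Confluent cell monolayers in 96-well plates were inoculated with 100 CCID50 of virus. After 1 h adsorption, residual virus was removed. Cultures were then incubated with test compound at varying concentrations (200, 40, 8... µM). Viral cytopathicity was scored once it reached completion in untreated infected controls. Host cells: HEL for HSV-1 KOS and HSV-2 G; Vero for the Vero lines; HeLa for the HeLa lines.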

Sindbis virus = assay: Antiviral activity against Sindbis virus infected in Vero cells assessed as inhibition of virus-induced cytopathicity; format: functional, organism-based; how it was run: as §1
HeLa [3] = assay: Cytotoxicity against human HeLa cells assessed as cell viability after 3 days by coulter counting; format: cell-based; details: 72 h
[4] = tested on: Mammalian orthoreovirus 1; assay: Antiviral activity against Reovirus 1 infected in Vero cells assessed as inhibition of virus-induced cytopathicity; format: functional, organism-based; how it was run: as §1
HeLa [5] = assay: Cytotoxicity against human HeLa cells after 72 hrs by MTT assay; format: functional, cell-based
How it was run: (§2)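 Adherent cells were plated at 3000–6000 cells/well on day 0, according to doubling time. Compound was added as five 10-fold dilutions (1 × 10⁻⁸–1 × 10⁻⁴ M), with DMSO ≤0.1%, and incubated 72 h. Read-out was MTT absorbance converted to percentage growth versus untreated wells on the same plate. IC50 was obtained by linear regression between bracketing concentrations; the highest concentration was reported as ">" if not reached. Quadruplicates, three experiments.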

Influenza A virus = assay: Antiviral activity against influenza A virus H1N1; H3N2 infected in MDCK cells assessed as inhibition of virus-induced cytopathicity; format: functional, organism-based
How it was run: (§3)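 MDCK cells, nearly confluent in microtiter plates, were infected with 100 CCID50 per well. After 1 h adsorption, the inoculum was washed off. Cells were incubated with graded compound concentrations (200, 40, 8…). Cytopathicity was recorded at completion in untreated infected controls.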

Coxsackievirus B4 [6] = assay: Antiviral activity against Coxsackievirus B4 infected in human HeLa cells assessed as inhibition of virus-induced cytopathicity; format: functional, organism-based; how it was run: as §1
Punta Toro virus = assay: Antiviral activity against Punta Toro virus infected in Vero cells assessed as inhibition of virus-induced cytopathicity; format: functional, organism-based; how it was run: as §1
Vaccinia virus = assay: Antiviral activity against Vaccinia virus infected in HEL cells assessed as inhibition of virus-induced cytopathicity; format: functional, organism-based; details: Orthopoxvirus vaccinia
MDCK = assay: Cytotoxicity against MDCK cells assessed as cell viability after 3 days by coulter counting; format: cell-based, Canis lupus familiaris; details: dog, 72 h
[7] = Cytotoxicity against human WI38 cells after 72 hrs by MTT assay; format: cell-based; details: WI-38, 72 h; how it was run: as §2
[8] = tested on: Vesicular stomatitis virus; assay: Antiviral activity against Vesicular stomatitis virus infected in human HeLa cells assessed as inhibition of virus-induced cytopathicity; format: functional, organism-based
How it was run: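 Confluent HeLa cultures were infected with 100 CCID50 of virus. Unadsorbed virus was removed after 1 h, and compound was added at serial concentrations (200, 40, 8…). Viral cytopathic effect was read when untreated virus-infected control wells reached full cytopathicity.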

Human alphaherpesvirus 1 = assay: Antiviral activity against HSV1 KOS infected in HEL cells assessed as inhibition of virus-induced cytopathicity; format: functional, organism-based; how it was run: as §1
Vero = assay: Cytotoxicity against african green monkey Vero cells assessed as cell viability after 3 days by coulter counting; format: cell-based; details: chlorocebus sabaeus, 72 h
MIA PaCa-2 = assay: Cytotoxicity against human MIAPaCa2 cells after 72 hrs by MTT assay; format: functional, cell-based; details: MIA PaCa-2, 72 h; how it was run: as §2
SW-620 = assay: Cytotoxicity against human SW620 cells after 72 hrs by MTT assay; format: functional, cell-based; details: SW-620, 72 h; how it was run: as §2
Human respirovirus 3 = assay: Antiviral activity against Parainfluenza 3 infected in Vero cells assessed as inhibition of virus-induced cytopathicity; format: functional, organism-based; how it was run: as §1
MCF7 = assay: Cytotoxicity against human MCF7 cells after 72 hrs by MTT assay; format: functional, cell-based; details: MCF7, 72 h; how it was run: as §2
[9] = tested on: Respiratory syncytial virus; assay: Antiviral activity against Respiratory syncytial virus infected in human HeLa cells assessed as inhibition of virus-induced cytopathicity; format: functional, organism-based; how it was run: as §1
Influenza B virus = assay: Antiviral activity against influenza B virus infected in MDCK cells assessed as inhibition of virus-induced cytopathicity; format: functional, organism-based; how it was run: as §3
HEp-2 = assay: Cytotoxicity against human Hep2 cells after 72 hrs by MTT assay; format: functional, cell-based; details: HEp-2, 72 h; how it was run: as §2
Human alphaherpesvirus 2 = assay: Antiviral activity against HSV2 G infected in HEL cells assessed as inhibition of virus-induced cytopathicity; format: functional, organism-based; details: strain G; how it was run: as §1
SK-BR-3 = assay: Cytotoxicity against human SK-BR-3 cells after 72 hrs by MTT assay; format: functional, cell-based; details: SK-BR-3, 72 h; how it was run: as §2
HEL = assay: Cytotoxicity against HEL cells assessed as cell viability after 3 days by coulter counting; format: cell-based; details: human, 72 h
How it was run: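 HEL cells were seeded at 5 × 10³ cells/well and allowed to proliferate 24 h. Medium with test compound at different concentrations was then added, and cells were incubated 3 days at 37 °C. Cell number was counted by Coulter counter. CC50 (50% reduction in cell number versus untreated controls) was read from plots of cell number (% of control) against concentration.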

Row | SMILES | inhibition [1] | inhibition (Coxsackievirus B4 [2]) | inhibition (Sindbis virus) | Activity (HeLa [3]) | inhibition [4] | IC50 (HeLa [5]) [µM] | inhibition (Influenza A virus) | inhibition (Coxsackievirus B4 [6]) | inhibition (Punta Toro virus) | inhibition (Vaccinia virus) | Activity (MDCK) | IC50 [7] [µM] | inhibition [8] | inhibition (Human alphaherpesvirus 1) | Activity (Vero) | IC50 (MIA PaCa-2) [µM] | IC50 (SW-620) [µM] | inhibition (Human respirovirus 3) | IC50 (MCF7) [µM] | inhibition [9] | further results
1 | Nc1ncnc2c1ncn2C/C=C\CNC(=O)c1ccccc1 | inactive | inactive | inactive | Non-toxic | inactive | > 100 | inactive | inactive | inactive | inactive | Non-toxic | > 100 | inactive | inactive | Non-toxic | > 100 | > 100 | inactive | > 100 | inactive | inhibition (Influenza B virus): inactive; IC50 (HEp-2): > 100 µM; inhibition (Human alphaherpesvirus 2): inactive; IC50 (SK-BR-3): > 100 µM; Activity (HEL): Non-toxic
2 | O=C(NC/C=C\Cn1cc(F)c(=O)[nH]c1=O)c1ccccc1 | inactive | inactive | inactive | Non-toxic | inactive | > 100 | inactive | inactive | inactive | inactive | Non-toxic | > 100 | inactive | inactive | Non-toxic | > 100 | > 100 | inactive | > 100 | inactive | inhibition (Influenza B virus): inactive; IC50 (HEp-2): 87.5 µM; inhibition (Human alphaherpesvirus 2): inactive; IC50 (SK-BR-3): > 100 µM; Activity (HEL): Non-toxic
3 | Cc1cn(C/C=C\CNC(=O)c2ccccc2)c(=O)[nH]c1=O | inactive | inactive | inactive | Non-toxic | inactive | > 100 | inactive | inactive | inactive | inactive | Non-toxic | 4.3 | inactive | inactive | Non-toxic | > 100 | > 100 | inactive | > 100 | inactive | inhibition (Influenza B virus): inactive; IC50 (HEp-2): > 100 µM; inhibition (Human alphaherpesvirus 2): inactive; IC50 (SK-BR-3): > 100 µM; Activity (HEL): Non-toxic
4 | O=C(NC/C=C\Cn1ccc(=O)[nH]c1=O)c1ccccc1 | inactive | inactive | inactive | Non-toxic | inactive | 4.9 | inactive | inactive | inactive | inactive | Non-toxic | 6.6 | inactive | inactive | Non-toxic | > 100 | > 100 | inactive | > 100 | inactive | inhibition (Influenza B virus): inactive; IC50 (HEp-2): > 100 µM; inhibition (Human alphaherpesvirus 2): inactive; IC50 (SK-BR-3): > 100 µM; Activity (HEL): Non-toxic
